pIC50: −log10 of the molar value. Active and inactive are the calls of the source. The rule behind the calls is not given here.
Columns and labels:
[1] = target: T1, Protein cereblon/Cyclin-dependent kinase 2/Cyclin-dependent kinase 9 (Homo sapiens, UniProt P24941+P50750+Q96SW2); assay: Protac activity at CRBN/CDK2/CDK9 in AR-negative human PC3 cells assessed as induction of CDK2 protein degradation at 1 uM after 12 hrs by Western blot analysis; format: cell-based; conditions: PC-3
In short: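 PC-3 cells (5 × 10^5 per well) treated 12 h at single concentrations (50 nM, 500 nM, 1, 5 or 30 µM). RIPA lysates (50 µg) run on 10% SDS-PAGE and immunoblotted for CDK2, CDK5, CDK9 with β-tubulin loading control, then detected by chemiluminescence. Band intensities quantified densitometrically.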

PC-3 [2] = assay: Antiproliferative activity against AR-negative human PC3 cells assessed as reduction in cell viability after 5 days by CCK8 assay; format: functional, cell-based; conditions: PC-3, 120 h
In short: (§1)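 Cells seeded at 3 × 10^3 per well for 24 h, then dosed in 10-point, 3-fold serial dilution from 10 µM. CCK-8 added after 5 days, 4 h at 37 °C, absorbance at 450 nm. IC50 averaged from three separate determinations (at least two independent runs, duplicate wells). PC-3 grown in DMEM/F12 (1:1), LO2 in RPMI 1640, both with 10% FBS.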

[3] = target: T1, Protein cereblon/Cyclin-dependent kinase 2/Cyclin-dependent kinase 9; assay: Protac activity at CRBN/CDK2/CDK9 in AR-negative human PC3 cells assessed as induction of CDK2 protein degradation after 24 hrs by Western blot analysis; format: cell-based
In short: (§2)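 PC-3 cells exposed to a degrader concentration series, then immunoblotted for CDK2 and CDK9 versus β-tubulin. The figure legend gives 24 h exposure. DC50 taken as mean of 2 determinations from densitometry.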

[4] = target: T1, Protein cereblon/Cyclin-dependent kinase 2/Cyclin-dependent kinase 9; assay: Protac activity at CRBN/CDK2/CDK9 in AR-negative human PC3 cells assessed as induction of CDK9 protein degradation after 24 hrs by Western blot analysis; format: cell-based; in short: as §2
[5] = target: T1, Protein cereblon/Cyclin-dependent kinase 2/Cyclin-dependent kinase 9; assay: Protac activity at CRBN/CDK2/CDK9 in AR-negative human PC3 cells assessed as induction of CDK9 protein degradation at 500 nM after 4 hrs by Western blot analysis relative to control; format: cell-based; conditions: PC-3
In short: (§3)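 PC-3 cells treated with 500 nM degrader for varying times. Lysates blotted for CDK2, CDK4, CDK6, CDK9, c-Myc and Mcl-1, each at 1/1000 primary antibody, with β-tubulin reference and chemiluminescent detection.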

[6] = target: Protein cereblon/Cyclin-dependent kinase 4 (Homo sapiens) (UniProt P11802+Q96SW2); assay: Protac activity at CRBN/CDK4 in AR-negative human PC3 cells assessed as induction of CDK4 protein degradation at 500 nM after 24 hrs by Western blot analysis; format: cell-based; conditions: PC-3; in short: as §3
[7] = target: Protein cereblon/Cyclin-dependent kinase 6 (Homo sapiens) (UniProt Q00534+Q96SW2); assay: Protac activity at CRBN/CDK6 in AR-negative human PC3 cells assessed as induction of CDK4 protein degradation at 500 nM after 24 hrs by Western blot analysis; format: cell-based; conditions: PC-3; in short: as §3
[8] = target: T1, Protein cereblon/Cyclin-dependent kinase 2/Cyclin-dependent kinase 9; assay: Protac activity at CRBN/CDK2/CDK9 in AR-negative human PC3 cells assessed as reduction in c-Myc protein expression at 500 nM measured after 2 to 24 hrs by Western blot analysis; format: cell-based; conditions: PC-3; in short: as §3
[9] = target: T1, Protein cereblon/Cyclin-dependent kinase 2/Cyclin-dependent kinase 9; assay: Protac activity at CRBN/CDK2/CDK9 in AR-negative human PC3 cells assessed as CDK2 degradation at 250 nM preincubated with pomalidomide for 2 hrs and measured after 8 hrs by Western blot analysis; format: cell-based; conditions: PC-3
In short: (§4)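 PC-3 cells pretreated 2 h with 5 µM DMSO, FN-1501, pomalidomide or MG-132, then exposed to degrader at 250 nM for 8 h. Lysates probed for CDK2 and CDK9, β-tubulin as loading control. 50 µg protein per lane, 10% SDS-PAGE, chemiluminescent detection.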

[10] = target: T1, Protein cereblon/Cyclin-dependent kinase 2/Cyclin-dependent kinase 9; assay: Protac activity at CRBN/CDK2/CDK9 in AR-negative human PC3 cells assessed as CDK2 degradation at 250 nM preincubated with proteasome inhibitor MG132 for 2 hrs and measured after 8 hrs by Western blot analysis; format: cell-based; conditions: PC-3; in short: as §4
L02 = assay: Cytotoxicity against human LO2 cells assessed as reduction in cell viability after 5 days by CCK-8 assay; format: cell-based; conditions: L02, 120 h; in short: as §1
CDK2/Cyclin A2 = CDK2/Cyclin A2 (Homo sapiens, UniProt P24941); assay: Inhibition of tracer K10 binding to NanoLuc-CDK2/Cyclin A (unknown origin) expressed in human HEK293 cells after 1 hr in presence of ATP by NanoBRET assay; format: cell-based
In short: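 Cell-based target engagement run by a contract lab. HEK293 cells pretreated with NanoBRET Tracer K-10, then exposed to compound for 1 h with 10 µM ATP, and BRET signal read. 10-point, 3-fold dilutions from 1 µM. Staurosporine reference used 4-fold dilutions from 20 µM. IC50 from sigmoidal dose-response fit.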

[11] = target: T1, Protein cereblon/Cyclin-dependent kinase 2/Cyclin-dependent kinase 9; assay: Protac activity at CRBN/CDK2/CDK9 in human MCF7 cells assessed as CDK2 degradation at 0.25 to 10 uM after 12 hrs by Westernblot analysis; format: cell-based
In short: (§5)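 22Rv1, HCT-116 (RPMI 1640, 10% FBS) and MCF-7 cells treated with degrader at indicated concentrations for 12 h. CDK2 and CDK9 blotted with β-tubulin loading control.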

[12] = target: T1, Protein cereblon/Cyclin-dependent kinase 2/Cyclin-dependent kinase 9; assay: Protac activity at CRBN/CDK2/CDK9 in human 22Rv1 cells assessed as CDK2 degradation at 0.25 to 10 uM after 12 hrs by Westernblot analysis; format: cell-based; conditions: CWR22R; in short: as §5
PC-3 [13] = assay: Induction of cell cycle arrest in human PC3 cells assessed as accumulation at S phase at 250 nM after 48 hrs by propidium iodide staining based flow cytometry (reference value: 17.96%); format: functional
PC-3 [14] = assay: Induction of cell cycle arrest in human PC3 cells assessed as accumulation at G0/G1 phase at 1 uM after 48 hrs by propidium iodide staining based flow cytometry (reference value: 59.80%); format: functional
PC-3 [15] = assay: Induction of cell cycle arrest in human PC3 cells assessed as accumulation at G2/M phase at 1 uM after 48 hrs by propidium iodide staining based flow cytometry (reference value: 22.24%); format: functional
PC-3 [16] = assay: Induction of cell cycle arrest in human PC3 cells assessed as accumulation at S phase at 3 uM after 48 hrs by propidium iodide staining based flow cytometry (reference value: 17.96%); format: functional
PC-3 [17] = assay: Antiproliferative activity against AR-negative human PC3 cells at 2 uM after 24 hrs by CFSE dye based flow cytometry; format: functional, cell-based
In short: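 PC-3 cells treated 24 h at 2 µM alongside DMSO control. Single-cell suspension labelled with CFSE (final 5 µM) for 15 min at room temperature in the dark, then proliferation read by flow cytometry.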

[18] = target: T1, Protein cereblon/Cyclin-dependent kinase 2/Cyclin-dependent kinase 9; assay: Protac activity at CRBN/CDK2/CDK9 in AR-negative human PC3 cells assessed as induction of CDK2 protein degradation at 500 nM after 4 hrs by Western blot analysis; format: cell-based; conditions: PC-3; in short: as §3
[19] = target: T1, Protein cereblon/Cyclin-dependent kinase 2/Cyclin-dependent kinase 9; assay: Protac activity at CRBN/CDK2/CDK9 in AR-negative human PC3 cells assessed as CDK9 degradation at 250 nM preincubated with proteasome inhibitor MG132 for 2 hrs and measured after 8 hrs by Western blot analysis; format: cell-based; conditions: PC-3; in short: as §4
[20] = target: T1, Protein cereblon/Cyclin-dependent kinase 2/Cyclin-dependent kinase 9; assay: Protac activity at CRBN/CDK2/CDK9 in human MCF7 cells assessed as CDK9 degradation at 0.25 to 10 uM after 12 hrs by Westernblot analysis; format: cell-based; in short: as §5
[21] = target: T1, Protein cereblon/Cyclin-dependent kinase 2/Cyclin-dependent kinase 9; assay: Protac activity at CRBN/CDK2/CDK9 in human 22Rv1 cells assessed as CDK9 degradation at 0.25 to 10 uM after 12 hrs by Westernblot analysis; format: cell-based; conditions: CWR22R; in short: as §5

Chain of Protein cereblon/Cyclin-dependent kinase 4 (Homo sapiens) (P11802 2-303 limits assumed): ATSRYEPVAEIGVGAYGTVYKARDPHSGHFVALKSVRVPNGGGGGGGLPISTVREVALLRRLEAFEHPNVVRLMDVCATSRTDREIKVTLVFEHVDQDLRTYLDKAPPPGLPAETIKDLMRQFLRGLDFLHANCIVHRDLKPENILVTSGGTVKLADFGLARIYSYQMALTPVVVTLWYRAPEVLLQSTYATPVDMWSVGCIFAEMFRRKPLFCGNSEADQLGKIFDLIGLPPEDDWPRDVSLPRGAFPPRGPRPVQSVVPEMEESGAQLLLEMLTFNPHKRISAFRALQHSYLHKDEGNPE
Chain of Protein cereblon/Cyclin-dependent kinase 4 (Homo sapiens) (Q96SW2 whole entry partner): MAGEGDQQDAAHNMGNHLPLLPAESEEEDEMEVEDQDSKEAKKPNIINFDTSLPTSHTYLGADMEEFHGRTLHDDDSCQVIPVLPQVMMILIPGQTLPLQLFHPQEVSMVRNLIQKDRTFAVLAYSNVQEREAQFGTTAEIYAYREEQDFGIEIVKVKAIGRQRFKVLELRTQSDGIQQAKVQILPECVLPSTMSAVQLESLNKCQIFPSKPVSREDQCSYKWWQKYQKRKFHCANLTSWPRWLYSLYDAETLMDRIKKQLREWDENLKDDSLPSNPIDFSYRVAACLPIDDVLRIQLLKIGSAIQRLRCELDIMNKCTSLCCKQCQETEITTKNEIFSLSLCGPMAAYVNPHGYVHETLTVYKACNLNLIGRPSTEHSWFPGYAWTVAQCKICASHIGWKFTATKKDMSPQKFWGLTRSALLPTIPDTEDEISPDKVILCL
Chain of Protein cereblon/Cyclin-dependent kinase 6 (Homo sapiens) (Q00534 whole entry, looked up): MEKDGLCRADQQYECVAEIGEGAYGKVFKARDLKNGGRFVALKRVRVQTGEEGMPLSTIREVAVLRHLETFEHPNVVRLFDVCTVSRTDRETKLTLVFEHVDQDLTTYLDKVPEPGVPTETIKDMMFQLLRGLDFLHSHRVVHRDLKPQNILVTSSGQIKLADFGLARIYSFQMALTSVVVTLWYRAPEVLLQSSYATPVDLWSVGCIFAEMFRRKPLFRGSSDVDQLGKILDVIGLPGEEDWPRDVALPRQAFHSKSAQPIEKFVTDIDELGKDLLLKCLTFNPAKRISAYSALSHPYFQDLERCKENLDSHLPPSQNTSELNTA
Chain of Protein cereblon/Cyclin-dependent kinase 6 (Homo sapiens) (Q96SW2 whole entry, looked up): as the sequence (Q96SW2 whole entry partner) above

In the case of O=C(CCC(=O)N1CCN(Cc2ccc(NC(=O)c3n[nH]cc3Nc3ncnc4[nH]ccc34)cc2)CC1)NCCNc1cccc2c1C(=O)N(C1CCC(=O)NC1=O)C2=O (stereo not given), the Activity [1] was “Active”, the pIC50 (PC-3 [2]) was 6.92 and the Activity ([3]; PC-3) was “Dose-dependent effect”. The DC50 ([3]; pc-3) was 62 nM, the Activity ([4]; PC-3) was “Dose-dependent effect” and the DC50 ([4]; pc-3) was 33 nM. The Activity [5] was over 80%, the Activity [6] was “inactive” and the Activity [7] was “inactive”. The Activity [8] was “Active”, the Activity [9] was “inactive” and the Activity [10] was “inactive”. The pIC50 (L02) was 5.10, the pIC50 (CDK2/Cyclin A2) was 8.13 and the Activity [11] was “Active”. For the same compound, the Activity [12] was “Active”, the Activity (PC-3 [13]) was 27.72% and the Activity (PC-3 [14]) was 53.95%. For the same compound, the Activity (PC-3 [15]) was 36.82%, the Activity (PC-3 [16]) was 11.24% and the Activity (PC-3 [17]) was “Active”. For the same compound, the Activity [18] was “Active”, the Activity [19] was “inactive” and the Activity [20] was “Active”. The Activity [21] was “Active”.
